Laboratory results: ChEMBL document CHEMBL4311977, “Design and synthesis of parthenolide and 5-fluorouracil conjugates as potential anticancer agents against drug resistant hepatocellular carcinoma” (Eur J Med Chem, 2019)
Calls of active or inactive are those of the source. No cut-off for these calls is given here.

What was measured:
[1] = test system: Bel7402/5-FU; assay: Induction of apoptosis in human Bel7402/5-FU cells assessed as increase in apoptotic bodies incubated for 48 hrs by DAPI staining based fluorescence microscopic analysis; format: functional, cell-based
In short: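 Bel-7402/5-FU cells were seeded at 5 × 10⁵ per well and left 12 h, then exposed at three concentrations (1, 2, 5) for 48 h. Cells were washed three times in PBS and stained with DAPI for 10 min at room temperature. Nuclear morphology was scored by fluorescence microscopy.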

[2] = Therapeutic index, ratio of IC50 for mouse 3T3 cells to IC50 for human Bel7402/5-FU cells; format: toxicity; conditions: mouse 3T3 cells versus human Bel7402/5-FU cells, read-out: TI
[3] = test system: NIH3T3; assay: Cytotoxicity against mouse 3T3 cells; format: cell-based
[4] = test system: Bel7402/5-FU; assay: Induction of apoptosis in human Bel7402/5-FU cells assessed as activation of caspase-9 at 0.5 to 5 uM incubated for 24 hrs by Western blot analysis; format: functional, cell-based
In short: (§1)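 Bel-7402/5-FU cells were seeded at 5 × 10⁵ per well and left 12 h, then treated with four concentrations (0.5, 1, 2, 5) for 24 h. Cells were PBS-washed and lysed in RIPA on ice for 30 min, then denatured at 100 °C for 5 min. Lysates went through SDS-PAGE and PVDF transfer, 5% milk blocking for 1 h at room temperature, primary antibodies, and HRP secondary for 2 h at room temperature.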

[5] = Therapeutic index, ratio of IC50 for mouse 3T3 cells to IC50 for human Bel7402 cells; format: toxicity; conditions: mouse 3T3 cells versus human Bel7402 cells, read-out: TI
[6] = test system: Bel7402/5-FU; assay: Induction of apoptosis in human Bel7402/5-FU assessed as apoptotic cells at 0.5 uM incubated for 48 hrs by annexinV-FITC/propidium iodide staining based flow cytometry (reference value: 3.37 +/- 0.47 %)
[7] = test system: Bel7402/5-FU; assay: Induction of apoptosis in human Bel7402/5-FU assessed as late apoptotic cells at 2.5 uM incubated for 48 hrs by annexinV-FITC/propidium iodide staining based flow cytometry (reference value: 0.268 to 0.945 %)
[8] = test system: Bel7402/5-FU; assay: Induction of apoptosis in human Bel7402/5-FU cells assessed as downregulation of Bcl-2 expression at 0.5 to 5 uM incubated for 24 hrs by Western blot analysis; format: functional, cell-based; in short: as §1
[9] = test system: Bel7402/5-FU; assay: Down regulation of ABCC1 expression in human Bel7402/5-FU cells incubated for 24 hrs by western blot analysis; format: functional, cell-based; in short: as §1
[10] = test system: Bel7402/5-FU; assay: Induction of apoptosis in human Bel7402/5-FU assessed as apoptotic cells at 1 uM incubated for 48 hrs by annexinV-FITC/propidium iodide staining based flow cytometry (reference value: 3.37 +/- 0.47 %)
[11] = test system: Bel7402/5-FU; assay: Induction of apoptosis in human Bel7402/5-FU assessed as viable cells at 2.5 uM incubated for 48 hrs by annexinV-FITC/propidium iodide staining based flow cytometry (reference value: 96.9 to 97.1 %)
[12] = test system: Bel7402/5-FU; assay: Induction of apoptosis in human Bel7402/5-FU assessed as early apoptotic cells at 1 uM incubated for 48 hrs by annexinV-FITC/propidium iodide staining based flow cytometry (reference value: 20.1 to 20.3 %)
[13] = test system: Bel7402/5-FU; assay: Induction of apoptosis in human Bel7402/5-FU assessed as apoptotic cells at 2.5 uM incubated for 48 hrs by annexinV-FITC/propidium iodide staining based flow cytometry (reference value: 3.37 +/- 0.47 %)
[14] = test system: Bel7402/5-FU; assay: Induction of apoptosis in human Bel7402/5-FU assessed as late apoptotic cells at 1 uM incubated for 48 hrs by annexinV-FITC/propidium iodide staining based flow cytometry (reference value: 0.268 to 0.945 %)
[15] = test system: Bel7402/5-FU; assay: Induction of apoptosis in human Bel7402/5-FU cells assessed as downregulation of Bcl-xl expression at 0.5 to 5 uM incubated for 24 hrs by Western blot analysis; format: functional, cell-based; in short: as §1
[16] = test system: Bel-7402; assay: Antiproliferative activity against human Bel7402 incubated for 72 hrs by MTT assay; format: functional, cell-based; conditions: Bel-7402, 72 h
In short: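 Bel-7402 and its 5-FU-resistant subline were kept in RPMI-1640 with 10% FBS and 1% penicillin/streptomycin at 37 °C under 5% CO2. Cells were seeded at 5000 per well and left for 12 h, then exposed to a concentration series for 72 h. MTT stock (5 mg/mL) was added for 4 h and the product dissolved in DMSO. OD was read at 570 nm and IC50 obtained by curve fitting.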

[17] = test system: Bel7402/5-FU; assay: Induction of apoptosis in human Bel7402/5-FU assessed as viable cells at 1 uM incubated for 48 hrs by annexinV-FITC/propidium iodide staining based flow cytometry (reference value: 96.9 to 97.1 %)
[18] = test system: Bel7402/5-FU; assay: Increase in ADR intracellular accumulation in human Bel7402/5-FU cells preincubated for 24 hrs followed by adriamycin addition measured after 1 hr by flow cytometry
[19] = test system: Bel7402/5-FU; assay: Down regulation of ABCG2 expression in human Bel7402/5-FU cells incubated for 24 hrs by western blot analysis; format: functional, cell-based; in short: as §1
[20] = test system: Bel7402/5-FU; assay: Induction of apoptosis in human Bel7402/5-FU assessed as necrotic cells at 1 uM incubated for 48 hrs by annexinV-FITC/propidium iodide staining based flow cytometry (reference value: 0.024 to 0.157 %)
[21] = test system: Bel7402/5-FU; assay: Induction of apoptosis in human Bel7402/5-FU assessed as late apoptotic cells at 5 uM incubated for 48 hrs by annexinV-FITC/propidium iodide staining based flow cytometry (reference value: 0.945 %)
[22] = test system: Bel7402/5-FU; assay: Induction of apoptosis in human Bel7402/5-FU assessed as early apoptotic cells at 5 uM incubated for 48 hrs by annexinV-FITC/propidium iodide staining based flow cytometry (reference value: 20.1 %)
[23] = test system: Bel7402/5-FU; assay: Induction of apoptosis in human Bel7402/5-FU cells assessed as activation of caspase-3 at 0.5 to 5 uM incubated for 24 hrs by Western blot analysis; format: functional, cell-based; in short: as §1
[24] = test system: Bel7402/5-FU; assay: Potency index, ratio of parthenolide IC50 to compound IC50 for antiproliferative activity against human Bel7402/5-FU cells; format: functional
[25] = test system: Bel7402/5-FU; assay: Induction of apoptosis in human Bel7402/5-FU cells assessed as upregulation of Bax expression at 0.5 to 5 uM incubated for 24 hrs by Western blot analysis; format: functional, cell-based; in short: as §1

**Q.** With C=C1C(=O)O[C@H]2[C@H]1CC/C(COC(=O)Cn1cc(F)c(=O)n(Cc3ccc(C(F)(F)F)cc3)c1=O)=C\CC[C@@]1(C)O[C@@H]21 as the compound, how does the Activity [1] read?
**A.** Dose-dependent effect

**Q.** What about the selectivity ratio [2] of the same compound?
**A.** 2.3

**Q.** What about the IC50 [3] of the same compound?
**A.** 5.2 µM

**Q.** What about the Activity [4] of the same compound?
**A.** Active

**Q.** What about the selectivity ratio [5] of the same compound?
**A.** 2.3

**Q.** And the Activity [6]?
**A.** 3.97%

**Q.** And the Activity [7]?
**A.** 4.86%

**Q.** And the Activity [8]?
**A.** Active

**Q.** What about the Activity [9] of the same compound?
**A.** Dose-dependent effect

**Q.** And the Activity [10]?
**A.** 4.9%

**Q.** What about the viability at 2.5 µM [11] of the same compound?
**A.** 85.6%

**Q.** What about the Activity [12] of the same compound?
**A.** 3.5%

**Q.** And the Activity [13]?
**A.** 14.43%

**Q.** What about the Activity [14] of the same compound?
**A.** 0.909%

**Q.** What about the Activity [15] of the same compound?
**A.** Active

**Q.** What about the IC50 [16] of the same compound?
**A.** 2.25 µM

**Q.** And the viability at 1 µM [17]?
**A.** 94.3%

**Q.** And the Activity [18]?
**A.** Dose-dependent effect

**Q.** And the Activity [19]?
**A.** Dose-dependent effect

**Q.** What about the Activity [20] of the same compound?
**A.** 1.9%

**Q.** And the Activity [21]?
**A.** 19.5 - 46.1%

**Q.** And the Activity [22]?
**A.** 18.1 - 82.7%

**Q.** What about the Activity [23] of the same compound?
**A.** Active

**Q.** And the “Ratio IC50” value [24]?
**A.** 5.8

**Q.** What about the Activity [25] of the same compound?
**A.** Active
